Legend:
[1] = tested on: mice; conditions: cited from earlier work
[2] = tested on: C57Bl6/J mice; assay: Zymosan-induced peritonitis; assay type: in vivo, mouse; conditions: for Protection in vivo as judged by neutrophil and monocyte levels (in words): same dose and time as C15 (0.32 ng/kg i.p. 1 h before zymosan), 4 h
Outline: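 C57BL6/J mice received test peptide i.p. (8 pg/mouse, ∼0.32 ng/kg, in 500 μl) or PBS, either 1 h before or 2 h after 10 μg zymosan A i.p. Peritoneal lavage with PBS-3 mM EDTA was done at 2–48 h. Cells were counted, Fc-blocked, stained for 7/4 and Ly-6G, and typed by FACS: neutrophils 7/4high Ly-6Ghigh, monocytes 7/4high Ly-6Glow. Six to eight mice per treatment.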

[3] = tested on: peritoneal MΦs (PMΦs); assay: MΦ activation assay: LPS/IFN-γ–induced inflammatory cytokine expression; assay type: cell-based, mouse (C57BL/6); conditions: for Antiinflammatory activity in the MΦ activation assay (in words): PMΦs, peptides 0.1 pM–100 nM, LPS/IFN-γ 15 h
[4] = tested on: ChemR23−/− PMΦs; assay: MΦ chemotaxis assay with ChemR23 KO MΦs; assay type: cell-based, mouse; conditions: MΦs from ChemR23−/− mice, 4 h migration
[5] = tested on: ChemR23−/− PMΦs; assay: MΦ activation assay in MΦs from ChemR23−/− mice; assay type: cell-based, mouse; conditions: 0.1–1 pM, 1 h pretreatment, LPS/IFN-γ 15 h; ELISA
[6] = tested on: peritoneal MΦs (PMΦs); assay: MΦ chemotaxis assay; assay type: cell-based, mouse; conditions: 25 ng/ml, positive control, 4 h; mean ± SEM, n = 4 independent experiments
Outline: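 Bio-Gel-elicited peritoneal MΦs (4 × 10^5) from wild-type or ChemR23−/− mice were placed on 8-μm-pore membranes in RPMI/25 mM Hepes/0.1% BSA. They migrated 4 h toward test peptide, 25 ng/ml RANTES (positive control) or serum-free medium. For Gαi blockade, cells were pretreated 30 min with 200 ng/ml PTX. Migrated nuclei were formalin-fixed, DAPI-stained and imaged, with ≥3 replicate wells per treatment. Migration index = treatment threshold area ÷ serum-free area; n = 4 experiments.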

[7] = tested on: MΦs; assay: Cell viability, MTS assay; assay type: cell-based, mouse; conditions: MTS assay (Promega)
[8] = tested on: Bio-Gel–elicited peritoneal cells from ChemR23 KO mice; assay: Calcium flux in ChemR23 KO cells; assay type: cell-based, mouse; conditions: Fura-PE3/AM
[9] = tested on: wild-type Bio-Gel–elicited peritoneal cells; assay: Calcium flux in wild-type cells; assay type: cell-based, mouse; conditions: Fura-PE3/AM
Outline: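 Cells from mice 4 d after Bio-Gel elicitation were suspended at 10^7 cells/ml in HBSS with CaCl2/MgCl, 0.5% BSA and 10 mM Hepes. They were loaded with 2 μM Fura-PE3/AM for 45 min at room temperature, then washed twice. 3 × 10^6 cells were added to prewarmed 37°C buffer in a cuvette. After at least 60 s, fluorescence was recorded at excitation 340/380 nm and emission 510 nm.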

[10] = 0.32 ng/kg i.p. 1 h before zymosan, lavage fluid at 4 h
[11] = time course, 8 pg/mouse i.p. 1 h before zymosan, 4 h after zymosan, FACS
[12] = classically activated PMΦs, quantitative RT-PCR normalized to HPRT

## CC[C@@H](O)/C=C/C=C\C[C@@H](O)/C=C/C=C/C=C\[C@@H](O)CCCC(=O)O [RvE1, resolvin E1]
[1]; 300 ng/mouse i.p. (12 μg/kg)
  Reduction of PMN numbers in peritoneal exudates: up to 25%

## GLFHDQAGPPAGYEF [C15-S]
[2]
  Protection in vivo as judged by neutrophil and monocyte levels (in words): not protective
[3]
  Antiinflammatory activity in the MΦ activation assay (in words): devoid of antiinflammatory activity

## C[C@@H]1C[C@H]2[C@@H]3CCC4=CC(=O)C=C[C@]4(C)[C@@]3(F)[C@@H](O)C[C@]2(C)[C@@]1(O)C(=O)CO [dexamethasone]
[1]; 30 μg/mouse (1.2 mg/kg)
  Suppression of monocyte and neutrophil influx: 50%

## ELSETQRRSLQVALEEFHK [N19]
[3]
  Antiinflammatory activity in the MΦ activation assay (in words): devoid of antiinflammatory activity

## RALRTK [C6]
[3]
  Antiinflammatory activity in the MΦ activation assay (in words): no detectable antiinflammatory activity

## PHGYFLPGQFA [C11]
[3]
  Antiinflammatory activity in the MΦ activation assay (in words): devoid of antiinflammatory activity

## AGEDPHGYFLPGQFA [C15]
[2]; 4 pg/mouse (∼0.16 ng/kg) i.p., 4 h after zymosan
  Effect at 4 pg/mouse (in words): significant antiinflammatory effects
[2]; 8 pg i.p. 2 h after zymosan, 4 h after zymosan
  Decrease in monocyte recruitment, C15 post-zymosan: 42%
[2]; 8 pg i.p. 2 h after zymosan, lavage 4 h after zymosan, zymosan alone 0.69 × 10^6
  Peritoneal monocyte levels, C15 post-zymosan: 0.42 × 10^6 cells
[2]; 8 pg i.p. 2 h after zymosan, lavage 4 h after zymosan, zymosan alone 1.9 × 10^6
  Peritoneal neutrophil numbers, C15 post-zymosan: 0.83 × 10^6 cells
[2]; [10]
  Reduction of peritoneal IL-1β expression: 67%
  Reduction of peritoneal IL-6 expression: 67%
  Reduction of peritoneal JE expression: 59%
  Reduction of peritoneal KC expression: 38%
  Reduction of peritoneal TNF-α expression: 51%
[2]; 2–4 h after zymosan, 8 pg/mouse i.p. pretreatment, zymosan alone 0.51 × 10^6
  Rate of monocyte influx: 0.18 × 10^6 cells/h
[2]; time course, 8 pg/mouse i.p. 1 h before zymosan
  Magnitude of peak neutrophilia relative to zymosan-challenged mice: ~50%
[2]; time course, 8 pg/mouse i.p. 1 h before zymosan, 2 h after zymosan, FACS
  Suppression of neutrophil infiltration, 2 h: 50%
[2]; [11]
  Suppression of monocyte levels, 4 h: 63%
  Suppression of neutrophil infiltration, 4 h: 66%
[2]; time course, 8 pg/mouse i.p. 1 h before zymosan, 8 h after zymosan, FACS
  Suppression of monocyte levels, 8 h: 61%
[2]; time course, 8 pg/mouse i.p. 1 h before zymosan, 24 h after zymosan, FACS
  Suppression of neutrophil infiltration, 24 h: 50%
[2]; time course, 8 pg/mouse i.p. 1 h before zymosan, 48 h after zymosan, FACS
  Suppression of monocyte levels, 48 h: 64%
[2]; time course, 8 pg/mouse i.p. 1 h before zymosan, zymosan alone 1.25 × 10^6
  Peak peritoneal neutrophil number: 0.62 × 10^6 cells
[4]
  Chemotactic effect in ChemR23 KO MΦs (in words): completely ablated
[5]
  Suppression of proinflammatory mediator production by ChemR23 KO MΦs (in words): unable to suppress

## FSRALRTK [C8]
[3]
  Antiinflammatory activity in the MΦ activation assay (in words): no detectable antiinflammatory activity

## KPECTIKPNGRRRKCLACIK [M20]
[3]
  Antiinflammatory activity in the MΦ activation assay (in words): devoid of antiinflammatory activity

## fMLP [reference compound]
[4]
  Chemotactic effect in ChemR23 KO MΦs (in words): unaffected

## AGEDPHGYALPGQAA [C15-M]
[2]
  Protection in vivo as judged by neutrophil and monocyte levels (in words): not protective
[3]
  Antiinflammatory activity in the MΦ activation assay (in words): devoid of antiinflammatory activity

B1: RANTES: CC chemokine, positive control in chemotaxis (25 ng/ml; 3 nM) (protein, UniProt P13501 24-91, looked up)
C-C motif chemokine 5: SPYSSDTTPCCFAYIARPLPRAHIKEYFYTSGKCSNPAVVFVTRKNRQVCANPEKKWVREYINSLEMS
[4]
  Chemotactic effect in ChemR23 KO MΦs (in words): unaffected
[6]
  Migration index: 6 ± 0.59

B2: Chemerin: recombinant murine chemerin (R&D Systems), chemotactic protein that binds ChemR23 (protein, UniProt Q9DD06 21-156, looked up)
Retinoic acid receptor …: EPELSETQRRSLQVALEEFHKHPPVQLAFQEIGVDRAEEVLFSAGTFVRLEFKLQQTNCPKKDWKKPECTIKPNGRRRKCLACIKMDPKGKILGRIVHCPILKQGPQDPQELQCIKIAQAGEDPHGYFLPGQFAFS
[7]
  Effect on cell viability (in words): not found to affect cell viability adversely
[4]
  Chemotactic effect in ChemR23 KO MΦs (in words): completely ablated
[3]; [12]
  Induction of IL-10 mRNA expression: 10 fold
  Induction of TGF-β mRNA expression: twofold
[8]
  Calcium flux (in words): failed to do so
[9]
  Calcium flux (in words): induce calcium flux
